Columns and labels:
Assay type in all cases: cell-based
Raji [1] = assay: Inhibition of 12-O-tetradecanoylphorbol-13-acetate-induced EBV-early antigen activation in human Raji cells assessed as early antigen induction at 100 molar ratio after 48 hrs by conventional indirect immunofluorescence technique relative to TPA; design: scale not given: the % may be the effect or the level left; conditions: human gammaherpesvirus 4
In short: (§1)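 Raji cells (1 × 10^6 cells/mL, RPMI-1640 with 10% FBS) were induced with 4 mM n-butyric acid plus […] TPA (20 ng/mL in DMSO). Test compound (32, 16, 3.2, 0.32 nmol in 1 mL) was present for 48 h at 37 °C. EA-positive cells were stained with NPC patient sera and detected by indirect immunofluorescence, at least 500 cells per assay, three repeats. Results are given as percent of butyrate+TPA control.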

Raji [2] = assay: Inhibition of 12-O-tetradecanoylphorbol-13-acetate-induced EBV-early antigen activation in human Raji cells assessed as early antigen induction at 1000 molar ratio after 48 hrs by conventional indirect immunofluorescence technique relative to TPA; design: scale not given: the % may be the effect or the level left; conditions: human gammaherpesvirus 4; in short: as §1
Raji [3] = assay: Inhibition of 12-O-tetradecanoylphorbol-13-acetate-induced EBV-early antigen activation in human Raji cells assessed as early antigen induction at 10 molar ratio after 48 hrs by conventional indirect immunofluorescence technique relative to TPA; design: scale not given: the % may be the effect or the level left; conditions: human gammaherpesvirus 4; in short: as §1
[4] = Cytotoxicity against human Raji cells assessed as cell viability at 1000 molar ratio after 48 hrs by trypan blue staining method; conditions: read-out: Activity
In short: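 Raji cells (EBV genome-carrying, nonproducer) at 1 × 10^6 cells/mL in RPMI-1640 with 10% FBS were exposed to 4 mM n-butyric acid, […] TPA and test compound at 37 °C in a CO2 incubator. Viability was scored by Trypan Blue staining and given as percent viable Raji cells.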

Raji [5] = assay: Inhibition of 12-O-tetradecanoylphorbol-13-acetate-induced EBV-early antigen activation in human Raji cells assessed as early antigen induction at 500 molar ratio after 48 hrs by conventional indirect immunofluorescence technique relative to TPA; design: scale not given: the % may be the effect or the level left; conditions: human gammaherpesvirus 4; in short: as §1

SMILES	Activity (Raji [1]) [%]	Activity (Raji [2]) [%]	Activity (Raji [3]) [%]	viability at 48 h, 1000 molar ratio [4] [%]	Activity (Raji [5]) [%]
C[C@@H](C/C=C/C(C)(C)O)[C@@H]1CC[C@]2(C)[C@H]3CC[C@@]4(C(C)(C)O)OCCC[C@H]4[C@]3(C)CC[C@@]12C [(23E)-23-DEHYDRO-25-HYDROXYSUNPOLLENOL]	70.6	0	90	70	22
CC(C)=CCC[C@H](C)[C@@H]1CC[C@]2(C)[C@H]3CC[C@@]4(C(C)(C)O)OCCC[C@H]4[C@]3(C)CC[C@@]12C [SUNPOLLENOL]	74.3	3.1	96.8	70	30.5
C[C@@H](CC[C@H](O)C(C)(C)O)[C@@H]1CC[C@]2(C)[C@H]3CC[C@@]4(C(C)(C)O)OCCC[C@H]4[C@]3(C)CC[C@@]12C [(24S)-24,25-DIHYDROXYSUNPOLLENOL]	73.3	0	94.2	70	25.3
C[C@@H](CC[C@H]1OC1(C)C)[C@@H]1CC[C@]2(C)[C@H]3CC[C@@]4(C(C)(C)O)OCCC[C@H]4[C@]3(C)CC[C@@]12C [(24R)-24,25-EPOXYSUNPOLLENOL]	72.6	0	91.8	60	26.3
CC1=C(/C=C/C(C)=C/C=C/C(C)=C/C=C/C=C(C)/C=C/C=C(C)/C=C/C2=C(C)CCCC2(C)C)C(C)(C)CCC1		8.6	100		
C[C@@H](CC[C@@H](O)C(C)(C)O)[C@@H]1CC[C@]2(C)[C@H]3CC[C@@]4(C(C)(C)O)OCCC[C@H]4[C@]3(C)CC[C@@]12C	72.4	0	92.5	70	24.4
C[C@@H](CC[C@@H]1OC1(C)C)[C@@H]1CC[C@]2(C)[C@H]3CC[C@@]4(C(C)(C)O)OCCC[C@H]4[C@]3(C)CC[C@@]12C	75.9	0	97.4	70	27.3

— ChEMBL document CHEMBL1147249, “Sunpollenol and five other rearranged 3,4-seco-tirucallane-type triterpenoids from sunflower pollen and their inhibitory effects on Epstein-Barr virus activation” (J Nat Prod, 2003)
